Shown are actives, neighbours in structure and some others; about 1.6% of the full set was active somewhere.
PPC-1+TRAIL kill – compounds killing PPC-1 cancer cells with TRAIL present, primary screen, TRAIL potentiator project, ATPLite luminescence, uHTS; cell killing (% activity), % at 4 µM or 5 µM; PPC-1 cells + TRAIL, ATPLite viability luminescence; 0.41% of 220,000 active;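 active = cell killing above 50% in the first pass at 4 µM, then a duplicate retest at 5 µM averaging 50% or more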;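 also: plate controls were cells with TRAIL plus DMSO for no effect and medium-only wells lacking cells for full effect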
FLuc stim CS – FLuc activators, initial screening, artefact control for FLuc-dependent activation tests, biochemical, ATPlite luminescence | Luciferin 4-monooxygenase (Photinus pyralis), P08659 | ATPlite luciferase biochemical, 10 min; 0 = ATP-free wells, 1 = DMSO control | activation factor at 10 µM | 200,000 tested, under 10 active | AID 1027, 2008;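 active = luciferase activation factor, scaled between plate controls, of at least 2 with compound at 10 µM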
Target sequence (P08659 whole entry, looked up): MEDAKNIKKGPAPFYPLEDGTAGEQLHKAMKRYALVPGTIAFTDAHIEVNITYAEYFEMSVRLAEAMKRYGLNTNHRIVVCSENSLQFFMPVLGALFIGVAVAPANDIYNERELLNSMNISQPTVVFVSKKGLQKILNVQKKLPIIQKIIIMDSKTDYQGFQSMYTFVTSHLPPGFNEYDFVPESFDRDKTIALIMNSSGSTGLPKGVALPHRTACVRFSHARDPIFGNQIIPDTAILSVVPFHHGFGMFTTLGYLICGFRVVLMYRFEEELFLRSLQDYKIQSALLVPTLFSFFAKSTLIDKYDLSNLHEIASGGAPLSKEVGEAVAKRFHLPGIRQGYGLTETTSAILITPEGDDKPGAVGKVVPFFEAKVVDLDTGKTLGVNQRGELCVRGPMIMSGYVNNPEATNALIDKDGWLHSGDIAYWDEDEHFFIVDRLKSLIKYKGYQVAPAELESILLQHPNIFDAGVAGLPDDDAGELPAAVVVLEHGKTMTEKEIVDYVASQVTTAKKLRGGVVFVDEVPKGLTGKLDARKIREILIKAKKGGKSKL
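assay system = Luciferase/luciferin detection reagent, cell-free biochemical luciferase assay | also added = ATP substrate | times = 10 min post-reagent at room temperature | measured by = luminescence from luciferase reaction | measure = luciferase activation, seen as luminescence increase over controls | benchmarks = low control with PBS replacing ATP, high control enzyme plus ATP without compound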
FLuc inh counter – firefly luciferase enzyme inhibitors, primary screen, artefact control for luciferase-based inhibitor screens, biochemical, luminescence, ATPLite; Luciferin 4-monooxygenase (Photinus pyralis), P08659; 10 min; inhibition, % at 10 µM; 1.5% of 200,000 active;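 active = inhibition above about 50% when tested at 10 µM, limit read from the data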
C8 TRAIL sens – viability loss with TRAIL in NB7+C8 cells, primary screen, TRAIL sensitizer project, cell-based, ATPlite luminescence. inhibition (viability loss, TRAIL sensitization), % at 10 µM. 1% of 360,000 active;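 active = compounds causing at least 50% loss of cell viability in the single-dose screen, relative to plate controls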
Starred values were filed as active, the others as inactive; x = no result shown.

SMILES	PPC-1+TRAIL kill	FLuc stim CS	FLuc inh counter	C8 TRAIL sens
Cc1nc(NC(=O)c2cc3ccccc3o2)sc1C	x	x	x	53.9*
O=C(CSc1nnc(-c2ccc(O)cc2)o1)N1CCOCC1	6.0	1	3.2	-4.1
O=C(NNC(=O)c1cc(-c2ccccc2)nc2ccccc12)Nc1cccc(Cl)c1	10.3	1.1	-5.7	-10.5
Cc1ccc(NC(=O)c2ccc(NCCN)c([N+](=O)[O-])c2)cc1	16.4	0.9	5.1	17.8
CCOC(=O)/C(C#N)=C\c1cc(C)n(-c2ccccc2)c1C	38.2	0.2	75.8*	43.0
N/C(Cc1ccc(Cl)cc1)=N\OC(=O)c1cccc2ccccc12	16.3	1	-3.1	67.8*
Cc1cc(/C=N/NC(=O)C(O)(c2ccccc2)c2ccccc2)c(C)n1-c1ccccc1	17.9	1	-0.7	-3.8
COc1ccc(OC)c(N/C(C)=C/C(=O)c2ccccc2)c1	44.1	0.2	76.4*	45.1
Oc1cccc(-c2nnc(-c3cccc(O)c3)nn2)c1	x	x	x	87.8*
CCC(C)n1c(/C=C/c2ccccc2)nc2ccccc21 (configuration not stated)	11.8	0.6	35.5	11.1
CCc1ccc(NC(=O)c2noc3c2CCC3)cc1	4.0	0.4	63.8*	27.6
O=C(Nc1ccc(NC(=O)C2CC2)cc1)c1ccco1	x	x	x	54.9*
Cc1cccc(NC(=O)/C=C/c2ccc(Cl)cc2)n1	-29.2	0.2	83.0*	69.2*
S=C1Nc2ccccc2CS1	x	x	x	-11.2
CC(C)C(=O)Nc1c(-c2ccccc2)c(=O)c2ccccc2n1C	-11.7	x	x	3.0
Cc1nn(CC(=O)NCc2ccc(OC(C)C)cc2)c(=O)c2cc(-c3ccccc3)nn12	x	x	x	-0.8
O=C(/C=C/Sc1ccccc1)c1ccccc1	19.3	0.1	87.5*	-2.7
O=C(Nc1ccc(N2CCN(C(=O)c3ccccc3)CC2)cc1)c1cc2ccccc2o1	-2.0	1.1	-7.8	52.2*
CCn1cc(C(=O)NCC(OC)OC)c(=O)c2cc(S(=O)(=O)N3CCC(C)CC3)ccc21	x	x	x	65.2*
N/C(=N\OC(=O)c1cccc2ccccc12)c1cccc([N+](=O)[O-])c1	2.1	1	2.0	15.1
CCc1nc(N2CCN(C(C)=O)CC2)c2c3c(sc2n1)CC(C(C)(C)C)CC3 (configuration not stated)	x	x	x	31.6
Cc1cc(-c2ccccc2)nc(N/N=C/c2ccccc2)n1	x	x	x	65.4*
CCc1ccc(-c2nc(NC(=S)NC(=O)c3cccs3)sc2C)cc1	4.7	1	-4.7	-34.3
Clc1ccc(CSc2ccc(-c3ccco3)nn2)cc1	8.3	0.8	17.9	8.7
COc1ccc2no[n+]([O-])c2c1	1.0	x	x	x
SMILES	PPC-1+TRAIL kill	FLuc stim CS	FLuc inh counter	C8 TRAIL sens
COc1ccccc1OCC(=O)NCC1CCCN(Cc2cnn(C)c2C)C1 (configuration not stated)	x	x	x	-31.8
CCn1cc(-c2cc(C(=O)O)c3ccccc3n2)c(C)n1	27.7	0.7	30.7	14.5
COC(=O)c1cc(C(=O)OCC(=O)NC(=O)c2ccccc2)cc([N+](=O)[O-])c1	x	x	x	0.9
COc1ccc(C(=O)Oc2ccc(N(C)S(=O)(=O)c3ccccc3)cc2)cc1[N+](=O)[O-]	x	x	x	-2.4
Cc1ccnc(NC(=O)/C=C/c2ccccc2[N+](=O)[O-])c1	33.9	0.3	72.7*	x
Cc1ccc(C(=O)O/N=C(\N)c2ccccn2)cc1	x	x	x	94.8*
CCc1cc2cc(OC)ccc2nc1SCC(=O)NNC(=O)c1ccco1	-4.9	1	-3.3	-0.4
CC(=O)c1ccc(N2CCN(S(=O)(=O)c3ccc4c(c3)CCC(=O)N4)CC2)cc1	x	x	x	10.3
CCc1nc2ccccc2c(C(=O)OCC(=O)Nc2cccc(S(=O)(=O)N3CCOCC3)c2)c1C	-2.4	1	-3.7	49.7*
CCc1nc(N2CCN(C(=O)CCl)CC2)c2c3c(sc2n1)CC(C)CC3 (configuration not stated)	x	x	x	87.2*
CC(C)(C)NCCC(O)c1cc(C(F)(F)F)nc2c(C(F)(F)F)cccc12 (configuration not stated)	x	x	x	91.4*
CCCc1cc(=O)[nH]c(SCC(=O)Nc2cc(S(=O)(=O)N3CCCCC3)ccc2C)n1	x	x	x	50.0*

Bioassay records as filed in PubChem.
